Experimental data pooled from the literature.
Lines come from different studies, so protocols differ.
LRRK2 G2019S: Leucine-rich repeat serine/threonine-protein kinase 2 (LRRK2, Homo sapiens, UniProt Q5S007, G2019S)
LRRK2: Leucine-rich repeat serine/threonine-protein kinase 2 (LRRK2, Homo sapiens, UniProt Q5S007)

With `O=C(/C=C/c1ccc(O)c(O)c1)O[C@H](Cc1ccc(O)c(O)c1)C(=O)O` the IC50 was 496 nM (LRRK2 G2019S; enzyme activity; inhibitor; radiometric).
`CC(=O)NC1CCN(c2ncnc3[nH]cc(-c4cccc(Cl)c4)c23)CC1` gave an IC50 of 1100 nM (LRRK2; enzyme activity in cells; inhibitor).
For `O=c1ccc2cc(O)c(O)cc2o1`, the IC50 was 1730 nM (LRRK2; enzyme activity; inhibitor; radiometric).
For `C[C@@H]1CN(c2cc(-c3nn(C)c4ccc(OC5(C)CC5)cc34)ncn2)C[C@H](C)O1`, the EC50 was over 50000 nM (LRRK2; target engagement in cells; BRET).
With `Cc1cnc(-c2ccc(-c3ccc(NC(=O)Nc4c(F)cc(F)cc4F)cc3F)c3c2C(=O)NC3)[nH]1` the Kd was 260 nM (LRRK2; binding; competition with immobilised ligand).
The IC50 of `COc1cc(N2CCN(C)CC2)ccc1Nc1ncc2c(n1)N(C)c1ccccc1C(=O)N2C` is reported as 29 nM (LRRK2; enzyme activity; inhibitor).
With `CC(Cc1ccc(O)c(O)c1)C(C)Cc1ccc(O)c(O)c1` (stereo not drawn) the IC50 was 210 nM (LRRK2 G2019S; enzyme activity; inhibitor; radiometric).
For `COc1cc(N2CCN(C)CC2)ccc1Nc1ncc2c(n1)N(C)c1ccccc1C(=O)N2`, the IC50 was 70 nM (LRRK2; enzyme activity; inhibitor).
For `CN(C(=O)c1cnn2cccnc12)c1cc2c(cc1N1CCOCC1)C(=O)N(C[C@@H](F)C(C)(C)O)C2`, the EC50 was over 50000 nM (LRRK2; target engagement in cells; BRET).
